Columns and labels:
MCF7 [1] = test: Antiproliferative against multidrug-resistant human MCF7 cells after 72 hrs by MTT assay; type: functional, cell-based; settings: MCF7, 72 h
Summary of the method: (§1)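 MTT cytotoxicity assay with 72 h continuous exposure of cells to test compounds, run alongside docetaxel as positive control. The panel comprised four parental human cancer lines (HeLa, A549, A2780, MCF-7) and two drug-resistant sublines (A2780-MDR, MCF-7-MDR).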

A2780 [2] = test: Antiproliferative against multidrug-resistant human A2780 cells after 72 hrs by MTT assay; type: functional, cell-based; settings: A2780, 72 h; summary of the method: as §1
A2780 [3] = test: Antiproliferative against human A2780 cells after 72 hrs by MTT assay; type: functional, cell-based; settings: A2780, 72 h; summary of the method: as §1
HeLa [4] = test: Antiproliferative against human HeLa cells after 72 hrs by MTT assay; type: functional, cell-based; summary of the method: as §1
MCF7 [5] = test: Antiproliferative against human MCF7 cells after 72 hrs by MTT assay; type: functional, cell-based; settings: MCF7, 72 h; summary of the method: as §1
A549 [6] = test: Antiproliferative against human A549 cells after 72 hrs by MTT assay; type: functional, cell-based; settings: A549, 72 h; summary of the method: as §1
MCF7 [7] = test: Ratio of docetaxel IC50 to compound IC50 for human MCF7 cells after 72 hrs by MTT assay; type: functional
MCF7 [8] = test: Ratio of docetaxel IC50 to compound IC50 for multidrug-resistant human MCF7 cells after 72 hrs by MTT assay; type: functional
HeLa [9] = test: Ratio of docetaxel IC50 to compound IC50 for human HeLa cells after 72 hrs by MTT assay; type: functional
A2780 [10] = test: Ratio of docetaxel IC50 to compound IC50 for human A2780 cells after 72 hrs by MTT assay; type: functional
A549 [11] = test: Ratio of docetaxel IC50 to compound IC50 for human A549 cells after 72 hrs by MTT assay; type: functional

SMILES	IC50 (MCF7 [1]) [µM]	IC50 (A2780 [2]) [µM]	IC50 (A2780 [3]) [µM]	IC50 (HeLa [4]) [µM]	IC50 (MCF7 [5]) [µM]	IC50 (A549 [6]) [µM]	Ratio IC50 (MCF7 [7])	Ratio IC50 (MCF7 [8])	Ratio IC50 (HeLa [9])	Ratio IC50 (A2780 [10])	Ratio IC50 (A549 [11])
CC(=O)O[C@@]12CO[C@@H]1C[C@H](O)[C@@]1(C)C(=O)[C@H](O)C3=C(C)[C@@H](OC(=O)[C@H](OC(=O)c4nccc5ccccc45)[C@@H](NC(=O)OC(C)(C)C)c4ccccc4)C[C@@](O)([C@@H](OC(=O)c4ccccc4)[C@H]21)C3(C)C	0.0178	0.0122	0.0493	0.0332	0.0168	0.0281	–	–	–	–	–
CC(=O)O[C@@]12CO[C@@H]1C[C@H](O)[C@@]1(C)C(=O)[C@H](O)C3=C(C)[C@@H](OC(=O)[C@H](OC(=O)c4ccc5ccccc5n4)[C@@H](NC(=O)OC(C)(C)C)c4ccccc4)C[C@@](O)([C@@H](OC(=O)c4ccccc4)[C@H]21)C3(C)C	0.0093	0.0332	0.035	0.0307	0.0264	0.0382	–	–	–	–	–
CC(=O)O[C@H]1C(=O)[C@@]2(C)[C@H]([C@H](OC(=O)c3ccccc3)[C@]3(O)C[C@H](OC(=O)[C@H](OC(=O)c4cn(C5CC5)c5cc(Cl)c(F)cc5c4=O)[C@@H](NC(=O)OC(C)(C)C)c4ccccc4)C(C)=C1C3(C)C)[C@]1(OC(C)=O)CO[C@@H]1C[C@@H]2O	0.0389	0.0345	0.0398	0.0253	0.0302	0.0288	–	–	–	–	–
CC(=O)O[C@@]12CO[C@@H]1C[C@H](O)[C@@]1(C)C(=O)[C@H](O)C3=C(C)[C@@H](OC(=O)[C@H](O)[C@@H](NC(=O)OC(C)(C)C)c4ccccc4)C[C@@](O)([C@@H](OC(=O)c4ccccc4)[C@H]21)C3(C)C [DOCETAXEL]	0.18	0.126	0.033	0.0501	0.0385	0.0352	–	–	–	–	–
COc1cc(C(=O)O[C@@H](C(=O)O[C@H]2C[C@@]3(O)[C@@H](OC(=O)c4ccccc4)[C@@H]4[C@]5(OC(C)=O)CO[C@@H]5C[C@H](O)[C@@]4(C)C(=O)[C@H](OC(C)=O)C(=C2C)C3(C)C)[C@@H](NC(=O)OC(C)(C)C)c2ccccc2)nc2ccccc12	0.0182	0.0213	0.0301	0.0349	0.0476	0.0323	–	–	–	–	–
COc1cc(C(=O)O[C@@H](C(=O)O[C@H]2C[C@@]3(O)[C@@H](OC(=O)c4ccccc4)[C@@H]4[C@]5(OC(C)=O)CO[C@@H]5C[C@H](O)[C@@]4(C)C(=O)[C@H](O)C(=C2C)C3(C)C)[C@@H](NC(=O)OC(C)(C)C)c2ccccc2)nc2ccccc12	0.0256	0.0439	0.0329	0.039	0.0128	0.0334	2	–	–	–	–
CC(=O)O[C@@]12CO[C@@H]1C[C@H](O)[C@@]1(C)C(=O)[C@H](O)C3=C(C)[C@@H](OC(=O)[C@H](OC(=O)c4cnc5ccccc5c4)[C@@H](NC(=O)OC(C)(C)C)c4ccccc4)C[C@@](O)([C@@H](OC(=O)c4ccccc4)[C@H]21)C3(C)C	0.0363	0.0349	0.0448	0.041	0.0178	0.0412	2	–	–	–	–
CC(=O)O[C@H]1C(=O)[C@@]2(C)[C@H]([C@H](OC(=O)c3ccccc3)[C@]3(O)C[C@H](OC(=O)[C@H](OC(=O)c4ccc5ccccc5n4)[C@@H](NC(=O)OC(C)(C)C)c4ccccc4)C(C)=C1C3(C)C)[C@]1(OC(C)=O)CO[C@@H]1C[C@@H]2O	0.0241	0.0298	0.0457	0.0199	0.0373	0.0271	–	–	–	–	–
CC(=O)O[C@@]12CO[C@@H]1C[C@H](O)[C@@]1(C)C(=O)[C@H](O)C3=C(C)[C@@H](OC(=O)[C@H](OC(=O)c4ccc5ncccc5c4)[C@@H](NC(=O)OC(C)(C)C)c4ccccc4)C[C@@](O)([C@@H](OC(=O)c4ccccc4)[C@H]21)C3(C)C	0.0088	0.0302	0.0231	0.0346	0.0307	0.0388	–	20	–	–	–
CC(=O)O[C@H]1C(=O)[C@@]2(C)[C@H]([C@H](OC(=O)c3ccccc3)[C@]3(O)C[C@H](OC(=O)[C@H](OC(=O)c4cc(-c5ccccc5)nc5ccccc45)[C@@H](NC(=O)OC(C)(C)C)c4ccccc4)C(C)=C1C3(C)C)[C@]1(OC(C)=O)CO[C@@H]1C[C@@H]2O	0.0183	0.0498	0.0282	0.0118	0.0314	0.0425	–	–	5	–	–
CC(=O)O[C@H]1C(=O)[C@@]2(C)[C@H]([C@H](OC(=O)c3ccccc3)[C@]3(O)C[C@H](OC(=O)[C@H](OC(=O)c4nccc5ccccc45)[C@@H](NC(=O)OC(C)(C)C)c4ccccc4)C(C)=C1C3(C)C)[C@]1(OC(C)=O)CO[C@@H]1C[C@@H]2O	0.0459	0.0186	0.0169	0.0412	0.0266	0.0353	–	–	–	2	–
CC(=O)O[C@@]12CO[C@@H]1C[C@H](O)[C@@]1(C)C(=O)[C@H](O)C3=C(C)[C@@H](OC(=O)[C@H](OC(=O)c4cc(-c5ccccc5)nc5ccccc45)[C@@H](NC(=O)OC(C)(C)C)c4ccccc4)C[C@@](O)([C@@H](OC(=O)c4ccccc4)[C@H]21)C3(C)C	0.0284	0.0325	0.0416	0.0193	0.0398	0.016	–	–	–	–	2
CC(=O)O[C@@]12CO[C@@H]1C[C@H](O)[C@@]1(C)C(=O)[C@H](O)C3=C(C)[C@@H](OC(=O)[C@H](OC(=O)c4cn(C5CC5)c5cc(Cl)c(F)cc5c4=O)[C@@H](NC(=O)OC(C)(C)C)c4ccccc4)C[C@@](O)([C@@H](OC(=O)c4ccccc4)[C@H]21)C3(C)C	0.0212	0.0297	0.0453	0.0326	0.042	0.0385	–	–	–	–	–
CC(=O)O[C@H]1C(=O)[C@@]2(C)[C@H]([C@H](OC(=O)c3ccccc3)[C@]3(O)C[C@H](OC(=O)[C@H](OC(=O)c4ccc5ncccc5c4)[C@@H](NC(=O)OC(C)(C)C)c4ccccc4)C(C)=C1C3(C)C)[C@]1(OC(C)=O)CO[C@@H]1C[C@@H]2O	0.0357	0.0351	0.0163	0.0185	0.0298	0.0284	–	–	–	2	–
CC(=O)O[C@H]1C(=O)[C@@]2(C)[C@H]([C@H](OC(=O)c3ccccc3)[C@]3(O)C[C@H](OC(=O)[C@H](OC(=O)c4cnc5ccccc5c4)[C@@H](NC(=O)OC(C)(C)C)c4ccccc4)C(C)=C1C3(C)C)[C@]1(OC(C)=O)CO[C@@H]1C[C@@H]2O	0.0378	0.029	0.0342	0.0363	0.0433	0.041	–	–	–	–	–
